Results taken from paper PMC13170702 (Nuclear medicine and biology, 2025).

Columns and labels:
[1] = HPLC stability determination of final drug product; format: physicochemical; settings: ambient temperature, shielded container
Method in brief: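 Final product was formulated at 44–463 MBq/mL in USP ethanol (1 mL)/0.5 mg ascorbic acid in 0.9 % sodium chloride, sterile filtered and sealed in a glass vial. It was held at ambient temperature in a shielded container and checked by HPLC after end-of-synthesis. Release QC covered HPLC radiochemical purity (≥90 %), pH 4.5–7.5, endotoxin, GC residual solvents, sterility and filter integrity.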

[2] = i.v., low molar activity tracer, PET-CT; cited from earlier work

SMILES: COC(=O)[C@@H](N)CC(=O)Nc1ccc2c(c1)Cc1cc([18F])ccc1-2 [[^18F]RP-115, methyl N^4-(7-[^18F]fluoro-9H-fluoren-2-yl)asparaginate]
- expiration time after end-of-synthesis (EOS) [1]: 4 h
- CNS activity uptake (SUV) [2]: > 1
